HSF1 inhib – HSF1 inhibition; NIH3T3-HGL HSE-luciferase, MG132-induced, luminescence 8 h; stronger effect = lower value; activity change, negative = inhibition, % at 7.5 µM (by protocol); 300,000 tested, 0.77% active; AID 2098;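 active = more than half of replicate wells show activity change below -50%, luminescence cut by over half; inconclusive = some wells, but at most half, below -50%; inactive = no replicate well below -50%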;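 also: luciferase reports HSF-1 transcriptional activity via heat shock element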
HCV core dimer – HCV core protein dimerization inhibition. TR-FRET GST/Flag-core106 dimerization, 1536-well. inhibition, % at 5 µM. 300,000 tested, 0.33% active. AID 1899;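 active = inhibition above the mean of all tested compounds plus 3 SD, set per screening campaign, cut at about 45% in these data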
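Assay system – GST-tagged and Flag-tagged HCV core protein residues 1-106 · Quantity – core106 proteins, GST 13.5 nM and Flag 17 nM · Benchmarks – unlabelled core106 and no-GST-core106 wells · Read-out basis – percent inhibition of core106 dimerization signal · Detection – time-resolved FRET, ex 340 nm, em 617 and 671 nm · Schedule – 4 h at 22.5 °C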
PHOSPHO1 inh – blocks human PHOSPHO1 phosphatase activity | Q8TCT1 | recombinant PHOSPHO1, absorbance phosphatase assay | inhibition, % at 13.3 µM | 290,000 tested, 1.1% active | AID 1565; in the data active = inhibition above about 60%
Target sequence (Q8TCT1 whole entry, looked up): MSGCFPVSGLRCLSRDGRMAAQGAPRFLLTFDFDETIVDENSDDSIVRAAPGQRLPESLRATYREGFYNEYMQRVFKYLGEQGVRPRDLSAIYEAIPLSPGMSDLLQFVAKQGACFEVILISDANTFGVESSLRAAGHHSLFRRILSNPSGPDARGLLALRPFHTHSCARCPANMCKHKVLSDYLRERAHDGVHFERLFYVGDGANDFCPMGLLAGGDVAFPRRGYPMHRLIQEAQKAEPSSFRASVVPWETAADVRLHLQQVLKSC
ALR H2O2 inh – inhibitors of human sulfhydryl oxidase ALR; AID 485317; inhibition, % (concentration not given with the values); purified ALR, DTT oxidation, H2O2 HRP-luminol luminescence; 290,000 tested, 3.8% active; P55789;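 active = mean replicate inhibition above about 79%, with every replicate also reaching it, limit read from the data; inconclusive = only one of the two criteria met; inactive = mean below limit and not every replicate reaching it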
Target sequence (P55789 whole entry, looked up): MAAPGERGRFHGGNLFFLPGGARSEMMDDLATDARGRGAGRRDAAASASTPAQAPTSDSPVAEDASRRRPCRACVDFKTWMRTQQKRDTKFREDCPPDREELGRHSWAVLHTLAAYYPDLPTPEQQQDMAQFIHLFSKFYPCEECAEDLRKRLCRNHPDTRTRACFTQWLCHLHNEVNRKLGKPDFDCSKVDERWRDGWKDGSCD
AI-2 QS modul – modulates the Vibrio harveyi AI-2 quorum sensing system; Vibrio harveyi JMH597 AI-2 luminescence/OD600 ratio, 9 h; stronger effect = lower value; strain lacks LuxN and CqsS sensors; 0 = neutral-control median; activity change, % at 7.5 µM; AID 2094; 300,000 tested, 0.4% active; in the data active = activity change below about -75%, passing the limit was not always enough; inconclusive = no clear call, values can overlap the other calls;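 also: luminescence divided by OD600 gain over 9 h not by final OD600 alone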
HSF-1 act – increases HSF-1 driven luciferase reporter signal; NIH3T3-HGL HSF-1 luciferase reporter, MG132, 8 h; 100% = twice DMSO control signal; activation, % at 9 µM; 300,000 tested, 1.7% active;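 active = mean replicate activation of at least 50% with a set share of replicates each reaching 50%; inconclusive = only one of those two conditions met; inactive = mean below 50% and too few replicates reaching it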
Of the large screens only hits and unclear results are named; the others gave an inactive call. Hits are enriched below; roughly 6.8% of the tested compounds scored in any of these assays.

Cc1nn(-c2ccccc2)c(N)c1C(c1ccc(C(C)C)cc1)c1c(C)nn(-c2ccccc2)c1N	none (no result: ALR H2O2 inh)
Nc1nc(SCC(=O)Nc2ccc(Cl)c(S(=O)(=O)N3CCOCC3)c2)n[nH]1	none
O=S(=O)(c1ccccc1)N1CCN(Cc2c(O)ccc3ccccc23)CC1	none (no result: HSF1 inhib, HCV core dimer, PHOSPHO1 inh, AI-2 QS modul, HSF-1 act)
Cc1cc([N+](=O)[O-])nn1CCCC(=O)Nc1c(C)n(C)n(-c2ccccc2)c1=O	none
COc1ccc(OC)c(-c2c3c([nH]c(=S)c2C#N)CCCC3)c1	none
COc1ccc(C)cc1NCC(=O)Nc1ccc(C(C)(C)C)cc1	none
CC(=O)c1ccc(NC(=O)Nc2cccc(Cl)c2)cc1	HSF-1 act 67
COc1ccc(N2CCN(CC(=O)NC(C)c3ccccc3)CC2)cc1 (configuration not stated)	ALR H2O2 inh 95 (no result: PHOSPHO1 inh)
Cc1ccccc1-c1nc(CS(=O)(=O)CC(=O)NCCCN2CCCC2=O)c(C)o1	none
Cn1c(CC(=O)Nc2ccc(Cl)cc2)nnc1SCC(=O)N1CCOCC1	none
COc1ccc(/C=C(/NC(=O)c2ccccc2)c2nc3ccccc3[nH]2)cc1OC	none
O=C(O)c1ccc(N/N=C/c2ccncc2)cc1	none
Cc1ccc(OCC(=O)N2CC(C)CC(C)C2)c([N+](=O)[O-])n1 (configuration not stated)	none (no result: HSF1 inhib, HCV core dimer, PHOSPHO1 inh, AI-2 QS modul, HSF-1 act)
COc1cc(SSc2cc(OC)cc([N+](=O)[O-])c2N)c(N)c([N+](=O)[O-])c1	HSF-1 act 88
CCOC(=O)c1cn(CC)c2cc(N3CCSCC3)c(F)cc2c1=O	ALR H2O2 inh 99
O=C(C1CCCCCC1)N1CC[C@@H](N2CCC(O)CC2)[C@H](O)C1	none
CCN1C(=O)[C@H]2[C@@H](c3ccc(-c4cccc(Cl)c4)cc3)N[C@@](Cc3ccccc3)(C(=O)OC)[C@H]2C1=O	none (no result: PHOSPHO1 inh)
Cc1ccccc1OCC(=O)NCCCNC(=O)c1ccncc1	none
CC(=O)N1c2ccc(S(=O)(=O)NCC3CCC(C(=O)NCc4ccco4)CC3)cc2CC1C (configuration not stated)	none
NNC(=O)c1cc(O)c(O)c(O)c1	ALR H2O2 inh 98.6
COc1ccc(N=C(NN)c2ccc3ccccc3n2)cc1	HSF1 inhib -61
c1ccc(CCNc2nc(-c3ccccn3)cs2)cc1	HSF-1 act 53.5 (no result: ALR H2O2 inh)
CC(C)c1nc2sc3c(SCC(N)=O)ncnc3c2c2c1CCC2	none (no result: ALR H2O2 inh)
CCc1n[nH]c(=S)n1/N=C/c1c(O)ccc2ccccc12	none
O=C1Oc2ccccc2C(=O)/C1=C\N1CCN(c2ccccc2)CC1	ALR H2O2 inh 97
Cc1ccsc1C=Nc1ccc(O)cc1	ALR H2O2 inh 96
NC1=NC(=O)/C(=C/c2cn(CCC(=O)O)nc2-c2ccc(Cl)cc2)S1	ALR H2O2 inh 98
Cc1nc(C)c(C(=O)Nc2nc3c(C)cccc3s2)o1	HCV core dimer 54 (no result: AI-2 QS modul)
COc1ccc(-n2c(CNC(=O)COc3ccccc3)n[nH]c2=S)cc1	none
COc1ccc(-c2nc(CS(=O)CC(=O)N3CCN(C)CC3)c(C)o2)cc1 (configuration not stated)	ALR H2O2 inh 99.1
Cc1ccc(NC(=O)N/C=C/c2ccco2)cc1C	ALR H2O2 inh 86.7
CC1(NC(=O)Cc2csc(-c3cccc(Cl)c3)n2)CCS(=O)(=O)C1 (configuration not stated)	none (no result: HSF1 inhib, HCV core dimer, PHOSPHO1 inh, AI-2 QS modul, HSF-1 act)
COC(=O)c1cc(C(=O)OC)[nH]n1	none
Cc1nnc(SCC(=O)Nc2ccccc2)c2ccccc12	ALR H2O2 inh 98.9, HSF-1 act 51.7
O=C(CN1CCC(NC(=O)Nc2ccc(F)cc2)CC1)Nc1ccccc1[N+](=O)[O-]	none (no result: ALR H2O2 inh)
Cc1ccc(OCC(=O)NCCc2nc3ccccc3[nH]2)c(C)c1	PHOSPHO1 inh 61
CC1SC(=NC(=O)c2ccncc2)NC1=O (configuration not stated)	ALR H2O2 inh 90
O=C(Nc1cc(-c2ccccc2)nn1-c1ccccc1)c1ccccc1F	none (no result: HSF1 inhib, PHOSPHO1 inh, ALR H2O2 inh, AI-2 QS modul, HSF-1 act)
Cc1ccc(S(=O)(=O)N(CC(=O)Nc2ccccc2C(=O)O)c2cccc(Cl)c2C)cc1	ALR H2O2 inh 97
CC(=O)C1=C(O)C(=O)N(c2ccc(S(N)(=O)=O)cc2)C1c1cccc([N+](=O)[O-])c1 (configuration not stated)	none
O=C(CC1C(=O)NCCN1Cc1ccccc1)NCCC1=CCCCC1 (configuration not stated)	none
COc1ccccc1C(=O)CSc1n[nH]c(N)n1	PHOSPHO1 inh 79.7
CC(C)Oc1ccc(S(=O)(=O)N2CCOCC2)cc1NC(=O)c1cc([N+](=O)[O-])ccc1N1CCOCC1	none (no result: PHOSPHO1 inh)
COCc1cc(=O)oc2cc(NC(=O)c3ccc(C(C)(C)C)cc3)ccc12	HSF-1 act 57
CSc1ccccc1OCc1cc(C(=O)N(C)C(C)c2ccccn2)no1 (configuration not stated)	PHOSPHO1 inh 61 (no result: HCV core dimer)
Cc1csc(NC(=O)CSC2=NS(=O)(=O)c3ccccc3N2)n1	none (no result: PHOSPHO1 inh)
CSC[C@@H]1NC(=S)N(c2ccc(C)cc2)C1=O	none
COc1cccc(N2CCN(C(=O)c3[nH]c(C)c(C(C)=O)c3C)CC2)c1	none
COc1cccc(CN2C(=O)NC3(CCCCCC3)C2=O)c1	none
CCCCNC(=O)C1CCCN1C(=O)Nc1cccc(OC)c1 (configuration not stated)	HSF1 inhib -52
COC(=O)c1c(C)[nH]c(C(=O)N2CCN(c3ccc(OC)cc3)CC2)c1C	ALR H2O2 inh 96
Cn1c(SCC(=O)Nc2sc3c(c2C#N)CCC3)nnc1C1COc2ccccc2O1 (configuration not stated)	none
Cc1cccc(NC(=O)c2cccc(NC(=O)Cc3cccs3)c2)c1	none
CCC(C)[C@H](NC(=O)[C@@H]1CSC2c3ccccc3C(=O)N21)C(=O)NCc1ccco1 (some centres not stated)	none
CCOC(=O)C(NS(=O)(=O)c1ccc(Br)cc1)C(C)C (configuration not stated)	HSF-1 act 55.1
O=C(CSCCS(=O)(=O)c1ccc(Cl)cc1)Nc1ccccc1	none
CCOC(=O)c1c(C)[nH]c(C(=O)COC(=O)C2(C)CC2(Cl)Cl)c1C (configuration not stated)	HSF-1 act 56 (no result: ALR H2O2 inh)
Cc1ccc(-c2n[nH]c(=S)n2-c2ccccc2)cc1	none
N#CCCN(Cc1ccccc1)C(=S)NC(=O)c1ccccc1	ALR H2O2 inh 98
Cc1ccc2c(CC(=O)OCc3cc(=O)n4c(n3)sc3ccccc34)coc2c1	HCV core dimer 90
N#Cc1ccc(OCC(=O)Nc2ccc(N3CCCC3)cc2)cc1	none (no result: HSF1 inhib, HCV core dimer, PHOSPHO1 inh, AI-2 QS modul, HSF-1 act)
O=C(NNC(=S)Nc1ccc(Cl)c(Cl)c1)c1cccc([N+](=O)[O-])c1	ALR H2O2 inh 98
N#C/C(=C/c1ccc(N2CCCCC2)o1)C(=O)Nc1ccc(Cl)cc1	none
COc1ccc(CNC(=O)CSc2nc3ccc(N)cc3s2)cc1	ALR H2O2 inh 98
COc1ccc(NC(=O)/C(C#N)=C\c2ccc(N3CCOCC3)o2)cc1	ALR H2O2 inh 80
COc1ccc(S(=O)(=O)Nc2ccc(O)c(Sc3ncn[nH]3)c2)cc1	none (no result: ALR H2O2 inh)
